According to ChEMBL document CHEMBL4602720, “Degradation versus Inhibition: Development of Proteolysis-Targeting Chimeras for Overcoming Statin-Induced Compensatory Upregulation of 3-Hydroxy-3-methylglutaryl Coenzyme A Reductase” (J Med Chem, 2020):

biological target: T1, Protein cereblon/3-hydroxy-3-methylglutaryl-coenzyme A reductase (Cricetulus griseus, UniProt P00347+G3H338); test: Protac activity at CRBN/HMGCR in Insig-1/Insig-2 deficient Chinese hamster SRD15 cells assessed as induction of HMGCR degradation after 16 hrs by immunoblotting analysis
T1 sequence (P00347 whole entry): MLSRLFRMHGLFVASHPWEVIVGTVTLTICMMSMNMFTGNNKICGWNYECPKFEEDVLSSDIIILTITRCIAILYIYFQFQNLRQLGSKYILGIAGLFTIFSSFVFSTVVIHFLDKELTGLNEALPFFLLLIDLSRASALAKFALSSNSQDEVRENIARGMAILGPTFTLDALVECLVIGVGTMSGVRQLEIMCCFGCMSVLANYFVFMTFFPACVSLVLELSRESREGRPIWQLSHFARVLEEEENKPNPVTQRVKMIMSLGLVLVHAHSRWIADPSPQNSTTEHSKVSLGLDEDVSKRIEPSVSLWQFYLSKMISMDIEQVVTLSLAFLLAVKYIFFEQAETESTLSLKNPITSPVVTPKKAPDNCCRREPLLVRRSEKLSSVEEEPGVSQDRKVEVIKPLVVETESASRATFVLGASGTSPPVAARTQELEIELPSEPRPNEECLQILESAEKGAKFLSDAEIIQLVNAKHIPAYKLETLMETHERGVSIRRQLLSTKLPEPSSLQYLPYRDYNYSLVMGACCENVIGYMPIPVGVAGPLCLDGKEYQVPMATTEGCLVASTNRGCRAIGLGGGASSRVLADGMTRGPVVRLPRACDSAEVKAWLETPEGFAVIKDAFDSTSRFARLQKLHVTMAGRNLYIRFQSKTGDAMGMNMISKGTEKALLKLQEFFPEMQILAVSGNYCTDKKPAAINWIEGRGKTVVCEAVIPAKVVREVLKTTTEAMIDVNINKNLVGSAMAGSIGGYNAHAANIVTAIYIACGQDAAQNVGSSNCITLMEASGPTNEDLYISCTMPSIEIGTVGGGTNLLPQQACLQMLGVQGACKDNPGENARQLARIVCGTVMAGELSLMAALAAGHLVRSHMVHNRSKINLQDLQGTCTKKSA
T1 sequence (G3H338 whole entry): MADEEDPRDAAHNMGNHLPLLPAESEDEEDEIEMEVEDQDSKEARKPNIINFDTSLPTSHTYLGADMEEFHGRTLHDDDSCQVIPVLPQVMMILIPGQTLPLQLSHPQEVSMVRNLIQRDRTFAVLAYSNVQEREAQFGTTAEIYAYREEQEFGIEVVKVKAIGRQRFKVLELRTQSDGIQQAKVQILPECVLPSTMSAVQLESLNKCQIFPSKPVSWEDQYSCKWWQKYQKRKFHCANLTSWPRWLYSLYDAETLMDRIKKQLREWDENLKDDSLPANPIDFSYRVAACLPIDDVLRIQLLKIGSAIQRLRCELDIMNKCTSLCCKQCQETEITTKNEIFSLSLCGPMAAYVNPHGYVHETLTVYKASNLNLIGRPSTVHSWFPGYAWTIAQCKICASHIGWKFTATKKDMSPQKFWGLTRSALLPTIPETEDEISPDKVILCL
How it was run: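 SRD15 cells treated with compound at varying concentrations for 16 h, final DMSO ≤0.1%; RIPA lysates (Lowry protein) immunoblotted for HMGCR, densitometry normalized to actin, DMSO set to 1; DC50 = concentration giving 50% loss versus DMSO, fitted to dose-response curve, mean of 3 independent experiments.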

Row | DC50 | SMILES
1 | 200 nM | CC(C)c1c(C(=O)Nc2ccccc2)c(-c2cccc(OCCCc3cn(CCOCCOCCOCCOCCOCCNc4cccc5c4C(=O)N(C4CCC(=O)NC4=O)C5=O)nn3)c2)c(-c2ccc(F)cc2)n1CC[C@@H](O)C[C@@H](O)CC(=O)O (stereo partly specified)
2 | > 3000 nM | CC(C)c1c(C(=O)Nc2ccccc2)c(-c2cccc(OCCCCCc3cn(CCOCCOCCOCCOCCNc4ccc5c(c4)C(=O)N(C4CCC(=O)NC4=O)C5=O)nn3)c2)c(-c2ccc(F)cc2)n1CC[C@@H](O)C[C@@H](O)CC(=O)O (stereo partly specified)
3 | 400 nM | CC(C)c1c(C(=O)Nc2ccccc2)c(-c2cccc(OCCCCc3cn(CCOCCOCCOCCOCCNc4cccc5c4C(=O)N(C4CCC(=O)NC4=O)C5=O)nn3)c2)c(-c2ccc(F)cc2)n1CC[C@@H](O)C[C@@H](O)CC(=O)O (stereo partly specified)
4 | > 3000 nM | CC(C)c1c(C(=O)Nc2ccccc2)c(-c2cccc(OCCCCc3cn(CCOCCOCCNc4cccc5c4C(=O)N(C4CCC(=O)NC4=O)C5=O)nn3)c2)c(-c2ccc(F)cc2)n1CC[C@@H](O)C[C@@H](O)CC(=O)O (stereo partly specified)
5 | 600 nM | CC(C)c1c(C(=O)Nc2ccccc2)c(-c2cccc(OCCCc3cn(CCCCCCCOCCCc4cccc5c4CN(C4CCC(=O)NC4=O)C5=O)nn3)c2)c(-c2ccc(F)cc2)n1CC[C@@H](O)C[C@@H](O)CC(=O)O (stereo partly specified)
6 | > 3000 nM | CC(C)c1c(C(=O)Nc2ccccc2)c(-c2cccc(OCCCCc3cn(CCOCCOCCOCCNc4ccc5c(c4)C(=O)N(C4CCC(=O)NC4=O)C5=O)nn3)c2)c(-c2ccc(F)cc2)n1CC[C@@H](O)C[C@@H](O)CC(=O)O (stereo partly specified)
7 | 300 nM | CC(C)c1c(C(=O)Nc2ccccc2)c(-c2cccc(OCCCCCCc3cn(CCCCCCCNc4cccc5c4C(=O)N(C4CCC(=O)NC4=O)C5=O)nn3)c2)c(-c2ccc(F)cc2)n1CC[C@@H](O)C[C@@H](O)CC(=O)O (stereo partly specified)
8 | 500 nM | CC(C)c1c(C(=O)Nc2ccccc2)c(-c2cccc(OCCCCCc3cn(CCOCCOCCOCCOCCNc4cccc5c4C(=O)N(C4CCC(=O)NC4=O)C5=O)nn3)c2)c(-c2ccc(F)cc2)n1CC[C@@H](O)C[C@@H](O)CC(=O)O (stereo partly specified)
9 | > 3000 nM | CC(C)c1c(C(=O)Nc2ccccc2)c(-c2cccc(OCCCc3cn(CCOCC#Cc4cccc5c4CN(C4CCC(=O)NC4=O)C5=O)nn3)c2)c(-c2ccc(F)cc2)n1CC[C@@H](O)C[C@@H](O)CC(=O)O (stereo partly specified)
10 | 2300 nM | CC(C)c1c(C(=O)Nc2ccccc2)c(-c2cccc(OCCCc3cn(CCCCCOCCCc4cccc5c4CN(C4CCC(=O)NC4=O)C5=O)nn3)c2)c(-c2ccc(F)cc2)n1CC[C@@H](O)C[C@@H](O)CC(=O)O (stereo partly specified)
11 | > 3000 nM | CC(C)c1c(C(=O)Nc2ccccc2)c(-c2cccc(OCCCc3cn(CCOCCCc4cccc5c4CN(C4CCC(=O)NC4=O)C5=O)nn3)c2)c(-c2ccc(F)cc2)n1CC[C@@H](O)C[C@@H](O)CC(=O)O (stereo partly specified)
12 | 300 nM | CC(C)c1c(C(=O)Nc2ccccc2)c(-c2cccc(OCCCc3cn(CCCCCOCC#Cc4cccc5c4CN(C4CCC(=O)NC4=O)C5=O)nn3)c2)c(-c2ccc(F)cc2)n1CC[C@@H](O)C[C@@H](O)CC(=O)O (stereo partly specified)
13 | > 3000 nM | CC(C)c1c(C(=O)Nc2ccccc2)c(-c2cccc(OCCCc3cn(CCOCCOCCOCCNc4cccc5c4C(=O)N(C4CCC(=O)NC4=O)C5=O)nn3)c2)c(-c2ccc(F)cc2)n1CC[C@@H](O)C[C@@H](O)CC(=O)O (stereo partly specified)
14 | 500 nM | CC(C)c1c(C(=O)Nc2ccccc2)c(-c2cccc(OCCCCCCCc3cn(CCCCCCCNc4cccc5c4C(=O)N(C4CCC(=O)NC4=O)C5=O)nn3)c2)c(-c2ccc(F)cc2)n1CC[C@@H](O)C[C@@H](O)CC(=O)O (stereo partly specified)
15 | > 3000 nM | CC(C)c1c(C(=O)Nc2ccccc2)c(-c2cccc(OCCCc3cn(CCOCCOCCNc4cccc5c4C(=O)N(C4CCC(=O)NC4=O)C5=O)nn3)c2)c(-c2ccc(F)cc2)n1CC[C@@H](O)C[C@@H](O)CC(=O)O (stereo partly specified)

The next lines start with the molecule.

Row | SMILES | DC50
16 | CC(C)c1c(C(=O)Nc2ccccc2)c(-c2cccc(OCCCc3cn(CCCCCCCOCC#Cc4cccc5c4CN(C4CCC(=O)NC4=O)C5=O)nn3)c2)c(-c2ccc(F)cc2)n1CC[C@@H](O)C[C@@H](O)CC(=O)O (stereo partly specified) | 700 nM
17 | CC(C)c1c(C(=O)Nc2ccccc2)c(-c2cccc(OCCCCCc3cn(CCOCCOCCOCCOCCOCCNc4cccc5c4C(=O)N(C4CCC(=O)NC4=O)C5=O)nn3)c2)c(-c2ccc(F)cc2)n1CC[C@@H](O)C[C@@H](O)CC(=O)O (stereo partly specified) | 600 nM
18 | CC(C)c1c(C(=O)Nc2ccccc2)c(-c2cccc(OCCCCc3cn(CCOCCOCCOCCNc4cccc5c4C(=O)N(C4CCC(=O)NC4=O)C5=O)nn3)c2)c(-c2ccc(F)cc2)n1CC[C@@H](O)C[C@@H](O)CC(=O)O (stereo partly specified) | > 3000 nM
19 | CC(C)c1c(C(=O)Nc2ccccc2)c(-c2cccc(OCCCc3cn(CCCCOCC#Cc4cccc5c4CN(C4CCC(=O)NC4=O)C5=O)nn3)c2)c(-c2ccc(F)cc2)n1CC[C@@H](O)C[C@@H](O)CC(=O)O (stereo partly specified) | > 3000 nM
20 | CC(C)c1c(C(=O)Nc2ccccc2)c(-c2cccc(OCCCCCc3cn(CCOCCOCCOCCNc4ccc5c(c4)C(=O)N(C4CCC(=O)NC4=O)C5=O)nn3)c2)c(-c2ccc(F)cc2)n1CC[C@@H](O)C[C@@H](O)CC(=O)O (stereo partly specified) | > 3000 nM
21 | CC(C)c1c(C(=O)Nc2ccccc2)c(-c2cccc(OCCCc3cn(CCCCOCCCc4cccc5c4CN(C4CCC(=O)NC4=O)C5=O)nn3)c2)c(-c2ccc(F)cc2)n1CC[C@@H](O)C[C@@H](O)CC(=O)O (stereo partly specified) | > 3000 nM
22 | CC(C)c1c(C(=O)Nc2ccccc2)c(-c2cccc(OCCCc3cn(CCCCCCOCC#Cc4cccc5c4CN(C4CCC(=O)NC4=O)C5=O)nn3)c2)c(-c2ccc(F)cc2)n1CC[C@@H](O)C[C@@H](O)CC(=O)O (stereo partly specified) | 200 nM
23 | CC(C)c1c(C(=O)Nc2ccccc2)c(-c2cccc(OCCCCc3cn(CCOCCNc4cccc5c4C(=O)N(C4CCC(=O)NC4=O)C5=O)nn3)c2)c(-c2ccc(F)cc2)n1CC[C@@H](O)C[C@@H](O)CC(=O)O (stereo partly specified) | > 3000 nM
24 | CCN1C(=O)CCC(N2C(=O)c3cccc(NCCOCCOCCOCCOCCn4cc(CCCOc5cccc(-c6c(C(=O)Nc7ccccc7)c(C(C)C)n(CC[C@@H](O)C[C@@H](O)CC(=O)O)c6-c6ccc(F)cc6)c5)nn4)c3C2=O)C1=O (stereo partly specified) | > 3000 nM
25 | CC(C)c1c(C(=O)Nc2ccccc2)c(-c2cccc(OCCCCCc3cn(CCOCCOCCNc4cccc5c4C(=O)N(C4CCC(=O)NC4=O)C5=O)nn3)c2)c(-c2ccc(F)cc2)n1CC[C@@H](O)C[C@@H](O)CC(=O)O (stereo partly specified) | > 3000 nM
26 | CC(C)c1c(C(=O)Nc2ccccc2)c(-c2cccc(OCCCCCc3cn(CCOCCOCCOCCNc4cccc5c4C(=O)N(C4CCC(=O)NC4=O)C5=O)nn3)c2)c(-c2ccc(F)cc2)n1CC[C@@H](O)C[C@@H](O)CC(=O)O (stereo partly specified) | 1800 nM
27 | CC(C)c1c(C(=O)Nc2ccccc2)c(-c2cccc(OCCCc3cn(CCCCCCOCCCc4cccc5c4CN(C4CCC(=O)NC4=O)C5=O)nn3)c2)c(-c2ccc(F)cc2)n1CC[C@@H](O)C[C@@H](O)CC(=O)O (stereo partly specified) | 500 nM
28 | CC(C)c1c(C(=O)Nc2ccccc2)c(-c2cccc(OCCCc3cn(CCOCCNc4cccc5c4C(=O)N(C4CCC(=O)NC4=O)C5=O)nn3)c2)c(-c2ccc(F)cc2)n1CC[C@@H](O)C[C@@H](O)CC(=O)O (stereo partly specified) | > 3000 nM
29 | CC(C)c1c(C(=O)Nc2ccccc2)c(-c2cccc(OCCCc3cn(CCCOCCCc4cccc5c4CN(C4CCC(=O)NC4=O)C5=O)nn3)c2)c(-c2ccc(F)cc2)n1CC[C@@H](O)C[C@@H](O)CC(=O)O (stereo partly specified) | > 3000 nM
30 | CC(C)c1c(C(=O)Nc2ccccc2)c(-c2cccc(OCCCc3cn(CCCOCC#Cc4cccc5c4CN(C4CCC(=O)NC4=O)C5=O)nn3)c2)c(-c2ccc(F)cc2)n1CC[C@@H](O)C[C@@H](O)CC(=O)O (stereo partly specified) | > 3000 nM
31 | CC(C)c1c(C(=O)Nc2ccccc2)c(-c2cccc(OCCCCCc3cn(CCOCCNc4cccc5c4C(=O)N(C4CCC(=O)NC4=O)C5=O)nn3)c2)c(-c2ccc(F)cc2)n1CC[C@@H](O)C[C@@H](O)CC(=O)O (stereo partly specified) | 3000 nM
